NTR1 agonist = agonists of human NTR1, primary screen, imaging, U2OS cells, beta-arrestin-GFP, high content. 330,000 tested, 0.17% active. activation, % at 20 µM. NTR1-U2OS beta-arrestin-GFP spot imaging, agonist mode;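 active = activation at or above 40% of the spot to cytoplasm intensity ratio, with at least 20 cells analyzed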
MC4R ag barr = MC4R agonists recruiting beta-arrestin, primary screen, cell-based, luminescence, agonist arm of biased-ligand search. Melanocortin receptor 4 (Homo sapiens), P32245. U2OS MC4R beta-arrestin complementation; percent of melanotan II response, DMSO zero. 360,000 tested, 0.98% active. activation, % at 8.9 µM;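 active = activation above a per-plate cutoff, the mean activation of sample wells on that plate plus 3 SD, cut at about 8% in these data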
Target sequence (P32245 whole entry, looked up): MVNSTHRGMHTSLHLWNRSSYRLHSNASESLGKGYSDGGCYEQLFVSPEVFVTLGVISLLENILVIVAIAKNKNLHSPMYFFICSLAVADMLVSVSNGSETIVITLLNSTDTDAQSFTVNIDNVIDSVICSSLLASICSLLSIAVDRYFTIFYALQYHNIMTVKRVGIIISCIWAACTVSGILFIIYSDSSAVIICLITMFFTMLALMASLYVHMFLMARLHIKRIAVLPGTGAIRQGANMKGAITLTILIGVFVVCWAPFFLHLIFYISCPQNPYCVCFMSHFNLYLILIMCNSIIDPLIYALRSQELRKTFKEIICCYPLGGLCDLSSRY
MC4R antagonist = MC4R antagonists of cAMP signaling, primary screen, cell-based, TR-FRET, antagonist arm of biased-ligand search; Melanocortin receptor 4 (Homo sapiens), P32245; MC4R-expressing cells, MTII-stimulated cAMP, LANCE TR-FRET; inhibition, % at 6.5 µM; 360,000 tested, 0.48% active; AID 540295, 2011;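 active = inhibition above its plate's cutoff, the mean of tested wells on that plate plus 3 SD, cut at about 29% in these data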
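Test system: U2OS cells stably expressing human melanocortin 4 receptor (MC4R); also added: Melanotan II challenge; compound: 6.5 µM single dose; timing: 30-min compound preincubation, 1-h Melanotan II challenge, 1-h detection, room temperature; signal: Eu-cAMP/anti-cAMP TR-FRET, emission 671 nm; repeats: one well per compound, no replicates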
AI-2 QS mod = Vibrio harveyi AI-2 quorum sensing modulators, primary screen, JMH597 strain, luminescence/OD600 ratio | AID 2094, 2009 | 300,000 tested, 0.4% active | activity change, % at 7.5 µM | Vibrio harveyi JMH597 AI-2 luminescence/OD600 ratio, 9 h; hits give low values; strain lacks LuxN and CqsS sensors; 0 = neutral-control median; in the data active = activity change below about -75%, passing the limit was not always enough;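 note: luminescence divided by OD600 gain over 9 h not by final OD600 alone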
cAMP nonselect = nonselective cAMP signaling inhibitors, parental cells, counter-screen for MC4R biased antagonist project, cell-based, TR-FRET, U2OS, forskolin, triplicate; LANCE TR-FRET; inhibition, % at 6.5 µM; shares compounds with MC4R antagonist; 1,600 tested, 26% active;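 active = mean inhibition over triplicates above the low-control well mean plus 3 SD, set per campaign, cut at about 13% in these data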;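 note: signal is single emission at 671 nm which falls as cellular cAMP rises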
MC4R cAMP antag = MC4R cAMP antagonists, retest, confirmation, cell-based, TR-FRET; MC4R-expressing cells, MTII-stimulated cAMP; 1,600 tested, 27% active; shares compounds with MC4R antagonist; inhibition, % at 6.5 µM; AID 602195, 2012; in the data active = inhibition above about 29%
Numbers stand for hits. Sampled rows, rich in hits. Any-hit rate of the full collection: about 1.8%.

How did Cc1ccccc1OCC(=O)NC(=S)Nc1ccc(Br)c(C)n1 do in these assays?
NTR1 agonist: inactive; MC4R ag barr: inactive; MC4R antagonist: inactive; AI-2 QS mod: inactive

Results for CCCCn1c(SCC(=O)NCc2ccco2)nc2ccccc2c1=O ?
NTR1 agonist: inactive; MC4R ag barr: inactive; MC4R antagonist: inactive; AI-2 QS mod: inactive

Results for O=C1CN(C(=O)Cn2ncc(Cl)c(Cl)c2=O)c2ccccc2N1 ?
MC4R ag barr: inactive; MC4R antagonist: 44; AI-2 QS mod: inactive; cAMP nonselect: 20; MC4R cAMP antag: 30

Results for CN(C)S(=O)(=O)n1cc(/C=C(\NC(=O)c2ccccc2F)C(=O)NCCCn2ccnc2)c2ccccc21 ?
NTR1 agonist: inactive; MC4R ag barr: inactive; MC4R antagonist: inactive; AI-2 QS mod: inactive

What do the screens show for `COc1cccc(CNC(=O)c2cc3c(C)nc4ccccc4c3o2)c1`?
NTR1 agonist: inactive; MC4R ag barr: inactive; MC4R antagonist: inactive; AI-2 QS mod: inactive

Results for O=C(Nc1ccc(F)cc1)c1cc(-c2ccccn2)nc2c(Cl)cccc12 ?
NTR1 agonist: inactive; MC4R ag barr: inactive; MC4R antagonist: 30.4; AI-2 QS mod: inactive; cAMP nonselect: 35.2; MC4R cAMP antag: 41.7

What do the screens show for `C=CCn1c(C)cc(C(=O)COc2ccc(N(C)S(=O)(=O)c3ccc(NC(C)=O)cc3)cc2)c1C`?
NTR1 agonist: inactive; MC4R ag barr: inactive; MC4R antagonist: 40; cAMP nonselect: inactive; MC4R cAMP antag: inactive

What do the screens show for `CCOc1ccc(S(=O)(=O)N2CCCC(C(=O)NCc3cccnc3)C2)cc1Cl` (stereo not given)?
NTR1 agonist: inactive; MC4R ag barr: inactive; MC4R antagonist: inactive; AI-2 QS mod: inactive

What do the screens show for `Cn1c(=O)[nH]c(=O)c2c1nc(Br)n2CC(O)COc1ccc(Cl)cc1` (stereo not given)?
NTR1 agonist: inactive; MC4R ag barr: inactive; MC4R antagonist: 31; AI-2 QS mod: inactive; cAMP nonselect: inactive; MC4R cAMP antag: inactive

How did O=C(COC(=O)c1ccccc1C(=O)c1ccc(Cl)c([N+](=O)[O-])c1)NC1CC1 do in these assays?
NTR1 agonist: inactive; MC4R ag barr: inactive; MC4R antagonist: 29; AI-2 QS mod: inactive; cAMP nonselect: 21; MC4R cAMP antag: inactive

Results for CCCCCCNc1nc(-c2ccc(OC)cc2)c(CCC(=O)O)s1 ?
NTR1 agonist: inactive; MC4R ag barr: inactive; MC4R antagonist: 29.5; AI-2 QS mod: inactive; cAMP nonselect: inactive; MC4R cAMP antag: inactive

How did Cc1ccc(/C=C/C(=O)NCc2ccncc2)cc1 do in these assays?
NTR1 agonist: inactive; MC4R ag barr: inactive; MC4R antagonist: inactive; AI-2 QS mod: inactive

Results for Cc1ccc(C(=O)N2CCN(S(=O)(=O)c3ccc(Br)cc3)CC2)o1 ?
NTR1 agonist: inactive; MC4R ag barr: inactive; MC4R antagonist: inactive; AI-2 QS mod: inactive

How did COc1cc(-c2nc3ccc4ccccc4c3c3c2CCC3)cc(OC)c1O do in these assays?
NTR1 agonist: inactive; MC4R ag barr: inactive; MC4R antagonist: inactive; AI-2 QS mod: inactive

Results for COc1cc(/C=N/NC(=O)c2cccc(C)c2)ccc1OCC(=O)Nc1ccccc1 ?
NTR1 agonist: inactive; MC4R ag barr: inactive; MC4R antagonist: inactive; AI-2 QS mod: inactive

What do the screens show for `CCOC(=O)CCC(NC(=O)c1ccccc1C(=O)NC(CCC(=O)OCC)C(=O)OCC)C(=O)OCC` (stereo not given)?
NTR1 agonist: inactive; MC4R ag barr: inactive; MC4R antagonist: 29; AI-2 QS mod: inactive; cAMP nonselect: inactive; MC4R cAMP antag: inactive

What do the screens show for `COc1cc(Cl)c(C)cc1NC(=O)CN1C(=O)C2CCCCC2C1=O` (stereo not given)?
NTR1 agonist: inactive; MC4R ag barr: inactive; MC4R antagonist: inactive
